Here are results for 9 compounds from ChEMBL document CHEMBL2396525, “Synthesis and anti-HCMV activity of 1-[ω-(phenoxy)alkyl]uracil derivatives and analogues thereof” (Bioorg Med Chem, 2013).

As a reminder, the EC50 is the concentration that produces a half-maximal response. Broadly, the CC50 is the concentration that lowers cell viability or growth by half. A lower CC50 goes with harm at low concentration.

Active and inactive are the calls of the source. No cut-off for these calls is given here. Bounds are passed on as bounds.

The test system of data set [1] is Influenza A virus. Description: Antiviral activity against Influenza virus A virus H3N2. It is filed as functional, organism-based. The method, boiled down: (§1)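 The assay was a cell-based cytopathicity inhibition test on confluent monolayers with serial compound dilutions. EC50 was the concentration that reduced virus-induced cytopathicity by 50%.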
The subject of data set [2] is Human alphaherpesvirus 3. Description: Antiviral activity against Varicella-zoster virus YS. It is filed as functional, organism-based. The method in brief: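 VZV was assayed by plaque formation. Confluent cell cultures received 10 or 100 PFU with varying compound concentrations, and plaques were recorded once complete in untreated infected controls. EC50 is the concentration that reduces plaque formation by 50%.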

The subject of another data set is Punta Toro virus. The data set can be described thus: Antiviral activity against Punta Toro virus. It is filed as functional, organism-based. The method in brief: (§2)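 Confluent HEL, Vero, HeLa or MDCK cell cultures were inoculated with 100 CCID50 of virus alongside varying compound concentrations. Cytopathicity was scored when it reached completion in untreated virus controls. EC50 is the concentration that reduces virus-induced cytopathogenicity by 50%.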

Data set [3] deals with Human alphaherpesvirus 1. Description: Antiviral activity against thymidine kinase deficient acyclovir-resistant Herpes simplex virus type 1 KOS. It is filed as functional, organism-based.
For a further data set, the system named is Feline coronavirus. The data set can be described thus: Antiviral activity against Feline coronavirus. It is filed as functional, organism-based.
For data set [4], the system named is Human betaherpesvirus 5. The data set can be described thus: Antiviral actiivty against Human herpesvirus 5 Davis infected in HEL assessed as reduction of virus-induced plaque formation. The format is functional, organism-based. Particulars: Human betaherpesvirus 5, Davis. The method in brief:
(§3)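 HCMV strains AD-169 and Davis were tested on confluent human embryonic lung fibroblast monolayers infected with 100 PFU in the presence of serial compound concentrations. Plaques were counted once formation was complete in untreated infected controls. EC50 is the concentration that cuts plaque formation by 50%.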

In data set [5] the test system is Human alphaherpesvirus 1. Description: Antiviral activity against Herpes simplex virus type 1 KOS. The format is functional, organism-based. The method in brief: as §2
In data set [6] the test system is Human immunodeficiency virus 1. Description: Antiviral activity against HIV1 3B infected in human CEM cells assessed as inhibition of virus-induced giant cell formation after 4 to 5 days. It is filed as functional, organism-based. Particulars: CCRF-CEM. The method, boiled down:
(§4)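 CEM cells at about 3 × 10^5 cells/mL were infected with 100 CCID50 of HIV per mL, with compound dilutions present. They were incubated 4–5 days at 37 °C in humidified CO2, and syncytia were scored microscopically. EC50 is the concentration that inhibits giant cell formation by 50%.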

For data set [7], the system named is Human betaherpesvirus 5. The data set can be described thus: Antiviral actiivty against Human herpesvirus 5 AD169 infected in HEL assessed as reduction of virus-induced plaque formation. The format is functional, organism-based. The settings on record: Human betaherpesvirus 5, AD169. The method in brief:
as §3

Data set [8] relates to Human immunodeficiency virus 2. The data set can be described thus: Antiviral activity against HIV2 ROD infected in human CEM cells assessed as inhibition of virus-induced giant cell formation after 4 to 5 days. The format is functional, organism-based. Particulars: ISOLATE ROD, CCRF-CEM. The method, boiled down:
as §4

Data set [9] has as its system Vesicular stomatitis virus. The data set can be described thus: Antiviral activity against Vesicular stomatitis virus. The format is functional, organism-based.
Data set [10] relates to Human alphaherpesvirus 2. The data set can be described thus: Antiviral activity against Herpes simplex virus type 2 G. The settings on record: strain G. The format is functional, organism-based. The method, boiled down:
as §2

In data set [11] the test system is Mammalian orthoreovirus 1. The data set can be described thus: Antiviral activity against Reovirus-1. The format is functional, organism-based. The method, boiled down:
as §2

In a further data set the test system is Human respirovirus 3. Description: Antiviral activity against Parainfluenza virus 3. The format is functional, organism-based. The method, boiled down:
as §2

The test system of data set [12] is Respiratory syncytial virus. Description: Antiviral activity against Respiratory syncytial virus Long. The format is functional, organism-based. The method in brief:
as §2

The next data set has as its system Coxsackievirus B4. Description: Antiviral activity against Coxsackie B4 virus. It is filed as functional, organism-based. The method in brief:
as §2

Data set [13] relates to Influenza A virus. Description: Antiviral activity against Influenza virus A virus H1N1. It is filed as functional, organism-based. The method in brief:
as §1

A further data set concerns Sindbis virus. The data set can be described thus: Antiviral activity against Sindbis virus. It is filed as functional, organism-based. The method, boiled down: as §2
For data set [14], the system named is Human alphaherpesvirus 2. Description: Antiviral activity against Herpes simplex virus type 2 Lyons. The format is functional, organism-based. The method in brief: as §2
Another data set deals with Vaccinia virus. Description: Antiviral activity against Vaccinia virus Lederle. It is filed as functional, organism-based. Particulars: Orthopoxvirus vaccinia.
For a further data set, the system named is Influenza B virus. The data set can be described thus: Antiviral activity against Influenza B virus. The format is functional, organism-based. The method, boiled down:
as §1

Data set [15] is described as follows: Cytotoxicity against HEL assessed as minimum cytotoxic concentration required to cause microscopically detectable alteration in cell morphology. The settings on record: human, HEL cells. The format is cell-based.
For data set [16], the system named is Human alphaherpesvirus 3. The data set can be described thus: Antiviral activity against Varicella-zoster virus OKA. Particulars: strain Oka vaccine. The format is functional. The method, boiled down: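 Confluent cell monolayers were infected with 10 or 100 PFU of VZV in the presence of serial compound dilutions. Plaque formation was recorded once untreated infected controls reached completion. EC50 was the concentration that reduced plaque formation by 50%.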

The test system of a further data set is HEL. Description: Cytotoxicity against HEL. The format is cell-based. The settings on record: human.

In the case of `O=C(O)c1ccc(OCCCCCn2ccc(=O)[nH]c2=O)cc1`, the outcome in the data set on Influenza A virus [1], in the data set on Human alphaherpesvirus 3 [2], in the data set on Punta Toro virus, in the data set with Human alphaherpesvirus 1 [3], in the data set with Feline coronavirus and in the data set on Human alphaherpesvirus 1 [5] was inactive. In addition, the outcome (in [6]; in [8]; in [9]; with Human alphaherpesvirus 2 [10]; in [11]; with Human respirovirus 3) was inactive. Further, the outcome (in data set [12]; with Coxsackievirus B4; with Influenza A virus [13]; with Sindbis virus; in the data set with Human alphaherpesvirus 2 [14]; in the data set with Vaccinia virus) was inactive. The outcome with Influenza B virus and in the data set with Human alphaherpesvirus 3 [16] was inactive. Besides, the EC50 in the data set with Human betaherpesvirus 5 [4] and with Human betaherpesvirus 5 [7] was more than 100 µM each time. Also, the MCC in data set [15] is more than 100 µM.
In the case of `O=c1ccn(CCCCOc2ccc(Br)cc2)c(=O)[nH]1`, the result in the data set on Influenza A virus [1], in the data set with Human alphaherpesvirus 3 [2], in the data set on Punta Toro virus, in the data set with Human alphaherpesvirus 1 [3], in the data set on Feline coronavirus and with Human alphaherpesvirus 1 [5] was inactive. Further, the result (in data set [6]; in data set [8]; in [9]; in the data set on Human alphaherpesvirus 2 [10]; in data set [11]; in the data set on Human respirovirus 3) was inactive. Also, the outcome (in data set [12]; in the data set with Coxsackievirus B4; in the data set on Influenza A virus [13]; in the data set with Sindbis virus; in the data set on Human alphaherpesvirus 2 [14]; in the data set with Vaccinia virus) was inactive. Further, the result with Influenza B virus and in the data set with Human alphaherpesvirus 3 [16] was inactive. Further, the EC50 in the data set with Human betaherpesvirus 5 [4] and with Human betaherpesvirus 5 [7] was more than 20 µM throughout. In addition, the MCC in data set [15] stood at 100 µM.
As to `O=c1ccn(CCCCCOc2ccc([N+](=O)[O-])cc2)c(=O)[nH]1`, the outcome in the data set with Influenza A virus [1], in the data set on Human alphaherpesvirus 3 [2], in the data set on Punta Toro virus, in the data set on Human alphaherpesvirus 1 [3], with Feline coronavirus and in the data set with Human alphaherpesvirus 1 [5] was inactive. Moreover, the outcome (in data set [6]; in [8]; in [9]; in the data set on Human alphaherpesvirus 2 [10]; in data set [11]; in the data set on Human respirovirus 3) was inactive. The outcome (in data set [12]; in the data set on Coxsackievirus B4; with Influenza A virus [13]; in the data set on Sindbis virus; in the data set on Human alphaherpesvirus 2 [14]; in the data set with Vaccinia virus) was inactive. Also, the result with Influenza B virus and with Human alphaherpesvirus 3 [16] was inactive. Besides, the EC50 in the data set on Human betaherpesvirus 5 [4] and in the data set on Human betaherpesvirus 5 [7] was more than 4 µM throughout. Further, the MCC in data set [15] was 20 µM.
For `O=c1ccn(CCCCCCOc2ccc(Br)cc2)c(=O)[nH]1`, the outcome with Influenza A virus [1], in the data set on Human alphaherpesvirus 3 [2], with Punta Toro virus, in the data set with Human alphaherpesvirus 1 [3], in the data set on Feline coronavirus and in the data set with Human alphaherpesvirus 1 [5] was inactive. The outcome (in data set [6]; in data set [8]; in data set [9]; in the data set on Human alphaherpesvirus 2 [10]; in data set [11]; in the data set on Human respirovirus 3) was inactive. Further, the outcome (in [12]; with Coxsackievirus B4; with Influenza A virus [13]; in the data set with Sindbis virus; in the data set on Human alphaherpesvirus 2 [14]; in the data set on Vaccinia virus) was inactive. Besides, the result with Influenza B virus and with Human alphaherpesvirus 3 [16] was inactive. Besides, the EC50 in the data set on Human betaherpesvirus 5 [4] and with Human betaherpesvirus 5 [7] was more than 4 µM in each case. Besides, the MCC in data set [15] was 20 µM.
For the compound `O=c1ccn(CCCCCOc2ccc(-c3ccccc3)cc2)c(=O)[nH]1`, the outcome in the data set on Influenza A virus [1], in the data set with Human alphaherpesvirus 3 [2], in the data set on Punta Toro virus, in the data set with Human alphaherpesvirus 1 [3], in the data set with Feline coronavirus and in the data set with Human alphaherpesvirus 1 [5] was inactive. In addition, the outcome (in data set [6]; in data set [8]; in data set [9]; in the data set with Human alphaherpesvirus 2 [10]; in data set [11]; with Human respirovirus 3) was inactive. The result (in data set [12]; in the data set on Coxsackievirus B4; in the data set on Influenza A virus [13]; with Sindbis virus; in the data set on Human alphaherpesvirus 2 [14]; in the data set on Vaccinia virus) was inactive. Further, the outcome in the data set with Influenza B virus and with Human alphaherpesvirus 3 [16] was inactive. In addition, the figures for the EC50 in the data set on Human betaherpesvirus 5 [4] and in the data set on Human betaherpesvirus 5 [7] were 54 µM and more than 20 µM, respectively. Besides, the MCC in [15] was found to be 100 µM.
With `O=c1ccn(CCCCCOc2ccc(Cl)cc2)c(=O)[nH]1`, the outcome in the data set on Influenza A virus [1], in the data set on Human alphaherpesvirus 3 [2], in the data set on Punta Toro virus, in the data set on Human alphaherpesvirus 1 [3], in the data set with Feline coronavirus and in the data set on Human alphaherpesvirus 1 [5] was inactive. The outcome (in [6]; in data set [8]; in [9]; in the data set with Human alphaherpesvirus 2 [10]; in data set [11]; in the data set with Human respirovirus 3) was inactive. The outcome (in data set [12]; in the data set on Coxsackievirus B4; with Influenza A virus [13]; with Sindbis virus; in the data set with Human alphaherpesvirus 2 [14]; with Vaccinia virus) was inactive. The outcome in the data set on Influenza B virus and with Human alphaherpesvirus 3 [16] was inactive. Moreover, the EC50 in the data set with Human betaherpesvirus 5 [4] and in the data set with Human betaherpesvirus 5 [7] was more than 100 µM each time. Further, the MCC in data set [15] was more than 100 µM.
Consider `Nc1ccn(C[C@@H](CO)OCP(=O)(O)O)c(=O)n1` [CIDOFOVIR], for which the EC50 worked out at 1.1 µM in the data set on Human betaherpesvirus 5 [4] and 1.3 µM with Human betaherpesvirus 5 [7]. For the same compound, the CC50 in the data set with HEL stood at 161 µM. The MCC in [15] was 317 µM.
In the case of `O=c1ccn(CCCOc2ccc(Br)cc2)c(=O)[nH]1`, the result in the data set with Influenza A virus [1], in the data set on Human alphaherpesvirus 3 [2], with Punta Toro virus, in the data set on Human alphaherpesvirus 1 [3], with Feline coronavirus and with Human alphaherpesvirus 1 [5] was inactive. Moreover, the result (in [6]; in [8]; in data set [9]; in the data set on Human alphaherpesvirus 2 [10]; in [11]; with Human respirovirus 3) was inactive. In addition, the result (in data set [12]; with Coxsackievirus B4; in the data set on Influenza A virus [13]; with Sindbis virus; with Human alphaherpesvirus 2 [14]; in the data set on Vaccinia virus) was inactive. Further, the result in the data set on Influenza B virus and with Human alphaherpesvirus 3 [16] was inactive. Moreover, the EC50 with Human betaherpesvirus 5 [4] and in the data set on Human betaherpesvirus 5 [7] was more than 100 µM each time. In addition, the MCC in data set [15] is more than 100 µM.
As for `Nc1nc(O)c2ncn(COC(CO)CO)c2n1` [GANCICLOVIR], the EC50 in the data set on Human betaherpesvirus 5 [4] was determined as 8.3 µM. Further, the CC50 with HEL stood at 200 µM. Moreover, the MCC in [15] stood at 394 µM.
